This note sets out measurements from ChEMBL document CHEMBL2176975, “Novel toll-like receptor 2 ligands for targeted pancreatic cancer imaging and immunotherapy” (J Med Chem, 2012).

The species named for series [1] is Mus musculus. The series is described as follows: Immunomodulatory activity in Trp1455/9M peptide immunized C57BL/6 mouse assessed as Trp1455/9M specific CD8+ T cells in blood at 50 ug using Trp1455/9M/ H-2Db staining measured after 7 of immunization by FACS analysis. The series is classed as functional, T-cell. The gist of the method: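 C57BL/6 mice, 6-8 weeks old, immunized i.v. (200 μL) with a mixture of 100 μg Trp1_455/9M peptide, 50 μg anti-CD40 antibody (FGK45.5) and 50 μg TLR2 agonist. Submandibular blood taken, red cells lysed with ammonium chloride, stained 40 min on ice with CD8a, Trp1_455/9M/H-2Db tetramer and anti-MHC class II. Tetramer+ % of CD8+ cells read by flow cytometry; three mice per group.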
In general terms: A flow cytometer gives signals particle by particle.

Series [2] concerns the target T1, Toll-like receptor 2 (Homo sapiens, UniProt O60603). The series is described as follows: Agonist activity at human TLR2 expressed in HEK293 cells assessed as induction of NF-kappaB signaling after 24 hrs by luminescence based luciferase reporter gene assay. The series is classed as functional, cell-based.
In series [3] the target is T1, Toll-like receptor 2. Description: Agonist activity at human TLR2 expressed in HEK293 cells assessed as induction of NF-kappaB signaling after 24 hrs by luminescence based luciferase reporter gene assay relative to 10 ug/mL of SAA. The series is classed as functional, cell-based. The gist of the method:
(§1)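 HEK-293/hTLR2 reporter cells transiently transfected with NF-κB-luciferase plasmid pNifty-Luc, stimulated 24 h with test compound at 1 μg/mL; luciferin-induced luminescence read. Fold enhancement taken versus serum amyloid A at 1 μg/mL or 10 μg/mL; n = 4.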
Background: In a reporter assay the amount or activity of a reporter protein is the signal.

The species entered for series [4] is Mus musculus. The series is described as follows: Immunomodulatory activity in Trp1455/9M peptide immunized C57BL/6 mouse assessed as Trp1455/9M specific CD8+ T cells in blood at 50 ug using Trp1455/9M/ H-2Db staining measured after 34 of immunization by FACS analysis. It is filed as functional, T-cell. The gist of the method: (§2)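 C57BL/6 mice, 6-8 weeks, immunized iv with 100 μg Trp1 455/9M peptide, 50 μg anti-CD40 antibody and 50 μg TLR2 agonist in 200 μL. Submandibular blood on days 7, 21, 34, red cells lysed, stained 40 min on ice with CD8a antibody, Trp1 455/9M/H-2Db tetramer and anti-MHC II; % tetramer-positive CD8+ cells by flow cytometry; three mice per group, mean and SD.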

For series [5], the target named is T1, Toll-like receptor 2. Description: Displacement of Eu-DTPA from human TLR2 expressed in HEK293 cells after 1 hr. The series is classed as cell-based. The gist of the method:
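Live-cell europium TRF competition binding in HEK-293/hTLR2 (poly-D-lysine plates) or SU.86.86 cells grown 2 days to ~80% confluence. Unlabeled ligand 1 μM to 0.01 nM plus 90 nM Eu-DTPA-labeled tracer, 1 h at 37°C; three washes, enhancement solution 30 min at 37°C, read at 340 nm excitation/615 nm emission with time delay.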

Series [6] addresses T1, Toll-like receptor 2. The series is described as follows: Agonist activity at human TLR2 expressed in HEK293 cells assessed as induction of NF-kappaB signaling after 24 hrs by luminescence based luciferase reporter gene assay relative to 1 ug/mL of SAA. It is filed as functional, cell-based. The gist of the method:
as §1

The species entered for series [7] is Mus musculus. The series is described as follows: Toxicity in Trp1455/9M peptide immunized C57BL/6 mouse at 50 ug measured after 34 of immunization. It is filed as organism-based. The settings on record: in vivo.
The species named for series [8] is Mus musculus. Description: Immunomodulatory activity in Trp1455/9M peptide immunized C57BL/6 mouse assessed as Trp1455/9M specific CD8+ T cells in blood at 50 ug using Trp1455/9M/ H-2Db staining measured after 21 of immunization by FACS analysis. It is filed as functional, T-cell. The procedure, abridged:
as §2

The structures appear in SMILES notation. Non-standard residues stand in square brackets, D forms with d. Residues, ends and D or L forms follow the SMILES beside them. *: point of attachment. Propyl(2R-PamO,3-PamO) = CCCCCCCCCCCCCCCC(=O)OC[C@H](C*)OC(=O)CCCCCCCCCCCCCCC; X1 = CC(=O)NCCCOCCOCCOCCCNC(=O)COCC(=O)*; Palmitoyl = CCCCCCCCCCCCCCCC(=O)*

T1 sequence (O60603 whole entry): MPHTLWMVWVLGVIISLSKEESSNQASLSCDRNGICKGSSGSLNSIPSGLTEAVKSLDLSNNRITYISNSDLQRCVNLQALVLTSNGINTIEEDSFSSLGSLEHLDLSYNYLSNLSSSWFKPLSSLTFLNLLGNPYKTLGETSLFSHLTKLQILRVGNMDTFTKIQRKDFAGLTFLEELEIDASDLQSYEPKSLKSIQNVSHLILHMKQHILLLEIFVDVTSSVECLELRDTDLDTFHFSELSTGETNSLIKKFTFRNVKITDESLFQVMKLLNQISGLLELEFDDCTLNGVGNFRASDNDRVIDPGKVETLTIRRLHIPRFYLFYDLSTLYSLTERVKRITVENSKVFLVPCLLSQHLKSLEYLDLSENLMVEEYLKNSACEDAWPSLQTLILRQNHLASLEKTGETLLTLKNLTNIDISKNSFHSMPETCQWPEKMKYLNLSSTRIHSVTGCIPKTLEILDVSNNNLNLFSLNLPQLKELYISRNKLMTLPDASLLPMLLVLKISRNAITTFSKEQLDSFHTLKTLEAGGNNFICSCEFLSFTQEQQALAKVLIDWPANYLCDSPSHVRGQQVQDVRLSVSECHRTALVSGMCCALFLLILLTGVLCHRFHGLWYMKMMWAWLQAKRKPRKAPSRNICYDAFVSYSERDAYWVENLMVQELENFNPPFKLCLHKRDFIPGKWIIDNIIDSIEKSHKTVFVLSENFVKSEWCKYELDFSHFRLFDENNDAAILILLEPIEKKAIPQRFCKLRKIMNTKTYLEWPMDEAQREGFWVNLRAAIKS

Broadly, the EC50 is the midpoint of the concentration-response curve. In general, Ki refers to the equilibrium dissociation constant of an inhibitor or competing ligand from its target. In the case of `CCCCCCCCCCCCCCCC(=O)OC[C@H](CSC[C@H](NC(=O)COCC(=O)NCCCOCCOCCOCCCNC(C)=O)C(=O)NCC(=O)N[C@H](CO)C(=O)NCCCOCCOCCOCCCNC(=O)COCC(N)=O)OC(=O)CCCCCCCCCCCCCCC`, the Activity in the series listed under Mus musculus [1] is on record as 49.6%; in the series filed under Mus musculus [4], 6.63%; in the series listed under Mus musculus [7] it was “Non-toxic”; in the series listed under Mus musculus [8] it was 14.6%. The EC50 on Toll-like receptor 2 [2] came out at 20 nM. In addition, the fold change (FC) amounted to 5.2 at Toll-like receptor 2 [3] and 14 on Toll-like receptor 2 [6]. Besides, the affinity at Toll-like receptor 2 [5], expressed as Ki, was 25 nM.

In the case of `CCCCCCCCCCCCCCCC(=O)OC[C@H](CSC[C@H](N)C(=O)N[C@@H](CO)C(=O)N[C@@H](CCCCN)C(=O)N[C@@H](CCCCN)C(=O)N[C@@H](CCCCN)C(=O)N[C@@H](CCCCN)C(=O)O)OC(=O)CCCCCCCCCCCCCCC` (H-C(Propyl(2R-PamO,3-PamO))SKKKK-OH), the Activity is reported as 56.6% in the series listed under Mus musculus [1], 11.3% in the series filed under Mus musculus [4], “Non-toxic” in the series listed under Mus musculus [7] and 18.4% in the series listed under Mus musculus [8]. In addition, at Toll-like receptor 2 [2], the EC50 was determined as 3.7 nM.

`CCCCCCCCCCCCCCCC(=O)N[C@@H](CSC[C@@H](COC(=O)CCCCCCCCCCCCCCC)OC(=O)CCCCCCCCCCCCCCC)C(=O)N[C@@H](CO)C(=O)N[C@@H](CCCCN)C(=O)N[C@@H](CCCCN)C(=O)N[C@@H](CCCCN)C(=O)N[C@@H](CCCCN)C(=O)O` (Palmitoyl-C(Propyl(2R-PamO,3-PamO))SKKKK-OH): at Toll-like receptor 2 [2], the EC50 worked out at 23 nM. Further, the Activity is 10.2% in the series filed under Mus musculus [4], “Non-toxic” in the series filed under Mus musculus [7] and 16.8% in the series listed under Mus musculus [8].

For the compound `CCCCCCCCCCCCCCCC(=O)OC[C@H](CSC[C@H](NC(=O)COCC(=O)NCCCOCCOCCOCCCNC(C)=O)C(=O)NCC(=O)N[C@@H](CO)C(=O)N[C@@H](CCC(N)=O)C(=O)N[C@@H](CC(N)=O)C(=O)N[C@@H](CC(C)C)C(=O)N[C@@H](C)C(=O)N[C@@H](CO)C(=O)N[C@@H](CC(C)C)C(=O)N[C@@H](CCC(=O)O)C(=O)N[C@@H](CCC(=O)O)C(N)=O)OC(=O)CCCCCCCCCCCCCCC` (X1-C(Propyl(2R-PamO,3-PamO))GSQNLASLEE-NH2), the fold change (FC) on Toll-like receptor 2 [3] amounted to 4.8; at Toll-like receptor 2 [6], 13.

As for `CCCCCCCCCCCCCCCC(=O)OC[C@H](CSC[C@H](NC(=O)COCC(=O)NCCCOCCOCCOCCCNC(C)=O)C(=O)N[C@H](CO)C(=O)N[C@H](CCCNC(=N)N)C(=O)N[C@H](Cc1ccccc1)C(=O)N[C@H](CC(=O)O)C(=O)N[C@H](CCC(=O)O)C(=O)N[C@H](CC(=O)O)C(=O)N[C@H](CC(=O)O)C(=O)N[C@H](CC(C)C)C(=O)N[C@H](CCC(=O)O)C(N)=O)OC(=O)CCCCCCCCCCCCCCC` (X1-C(Propyl(2R-PamO,3-PamO))[dS][dR][dF][dD][dE][dD][dD][dL][dE]-NH2), the fold change (FC) on Toll-like receptor 2 [3] worked out at 4.2; at Toll-like receptor 2 [6], 11.
